Measurements published in ChEMBL document CHEMBL1649119, “Daptomycin pharmacokinetics in adult oncology patients with neutropenic fever” (Antimicrob Agents Chemother, 2009).

Key:
[1] = Clearance in healthy human at 6 mg/kg, iv administered as 30 mins infusion every 24 hrs measured on day 1; assay type: ADME, organism-based; parameters: dose 6 mg/kg, route intravenous; conditions: in vivo
[2] = Renal clearance in adult human subjects at 6 mg/kg, iv administered as single dose 30 mins infusion; assay type: ADME, organism-based, Kidney; parameters: dose 6 mg/kg, route intravenous; conditions: in vivo, read-out: CL_renal (converted)
[3] = Clearance in cancer patient with neutropenic fever at 6 mg/kg, iv administered as 30 mins infusion every 24 hrs; assay type: ADME, organism-based; parameters: dose 6 mg/kg, route intravenous; conditions: human, in vivo
In short: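 29 adult oncology patients with neutropenic fever received 6 mg/kg (total body weight) as a 30-min IV infusion every 24 h. Plasma was sampled predose, at the end of infusion, and at 0.5, 1, 2, 4, 8, 12 and 24 h. Total drug was measured by validated HPLC (linear 1–100 μg/ml). Noncompartmental clearance = dose/AUC0-∞, with AUC from trapezoids plus last concentration/λz. Mean ± SD.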

[4] = Cmax in healthy human subjects at 10 mg/kg, iv administered as 30 mins infusion every 24 hrs measured on day 14; assay type: ADME, organism-based; parameters: dose 10 mg/kg, route intravenous; conditions: in vivo
[5] = Tmax in cancer patient with neutropenic fever at 6 mg/kg, iv administered as 30 mins infusion every 24 hrs; assay type: ADME, organism-based; parameters: dose 6 mg/kg, route intravenous; conditions: human, in vivo
In short: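 29 adult oncology patients with neutropenic fever received 6 mg/kg (total body weight) daptomycin as a 30-min IV infusion every 24 h. Plasma was sampled predose, at end of infusion, and 0.5, 1, 2, 4, 8, 12 and 24 h after infusion start. Total drug was measured by validated HPLC (linear 1–100 μg/ml, detection limit 1 μg/ml). Tmax was the observed value, analysed noncompartmentally.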

[6] = Clearance in adult human with hepatic impairment at 6 mg/kg, iv administered as single dose 30 mins infusion; assay type: ADME, organism-based, Liver; parameters: dose 6 mg/kg, route intravenous; conditions: in vivo
[7] = Unbound fraction in healthy human plasma at 6 mg/kg, iv administered as 30 mins infusion every 24 hrs measured on day 7; assay type: ADME, organism-based; parameters: dose 6 mg/kg, route intravenous
[8] = Clearance in morbidly obese human at 4 mg/kg, iv administered as single dose 30 mins infusion; assay type: ADME, organism-based; parameters: dose 4 mg/kg, route intravenous; conditions: in vivo
[9] = AUC (0 to infinity) in healthy human at 4 mg/kg, iv administered as 30 mins infusion every 24 hrs measured on day 1; assay type: ADME, organism-based; parameters: time infinity, dose 4 mg/kg, route intravenous; conditions: plasma
[10] = Drug excretion in adult human with hepatic impairment urine assessed as unchanged drug at 6 mg/kg, iv administered as single dose 30 mins infusion; assay type: ADME, organism-based; parameters: dose 6 mg/kg, route intravenous; conditions: read-out: Drug uptake
[11] = Volume of distribution at steady state in cancer patient with neutropenic fever at 6 mg/kg, iv administered as 30 mins infusion every 24 hrs; assay type: ADME, organism-based; parameters: dose 6 mg/kg, route intravenous; conditions: human, in vivo, read-out: Vdss
[12] = Cmax in adult human with hepatic impairment at 6 mg/kg, iv administered as single dose 30 mins infusion; assay type: ADME, organism-based; parameters: dose 6 mg/kg, route intravenous; conditions: in vivo
[13] = AUC (0 to infinity) in adult human subjects at 6 mg/kg, iv administered as single dose 30 mins infusion; assay type: ADME, organism-based; parameters: time infinity, dose 6 mg/kg, route intravenous; conditions: plasma
[14] = system: Homo sapiens; assay: Clearance in healthy human at 4 mg/kg, iv administered as single dose 30 mins infusion; assay type: ADME, organism-based; parameters: dose 4 mg/kg, route intravenous; conditions: in vivo, 0.5 h
[15] = Plasma protein binding in human after 8 hrs; assay type: ADME, cell-free; conditions: read-out: PPB (converted)
In short: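 Neutropenic-fever oncology patients received 6 mg/kg IV daptomycin; serum was drawn 0.5, 2 and 8 h after the end of infusion. Free drug was obtained by ultrafiltration (30,000-MW cutoff) and quantified by HPLC against a saline-matrix curve of 0.25–100 μg/ml, with total plasma drug also measured. Percent bound was (total − free)/total × 100; results are given as mean ± SD.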

[16] = Half life in healthy human subjects at 12 mg/kg, iv administered as 30 mins infusion every 24 hrs measured on day 14; assay type: ADME, organism-based; parameters: dose 12 mg/kg, route intravenous; conditions: in vivo
[17] = Mean residence time in adult human with hepatic impairment at 6 mg/kg, iv administered as single dose 30 mins infusion; assay type: ADME, organism-based; parameters: dose 6 mg/kg, route intravenous; conditions: in vivo
[18] = AUC (0 to infinity) in adult human with hepatic impairment at 6 mg/kg, iv administered as single dose 30 mins infusion; assay type: ADME, organism-based; parameters: time infinity, dose 6 mg/kg, route intravenous; conditions: plasma
[19] = Mean residence time in young healthy human at 4 mg/kg, iv administered as single dose 30 mins infusion; assay type: ADME, organism-based; parameters: dose 4 mg/kg, route intravenous; conditions: in vivo
[20] = AUC (0 to infinity) in old healthy human at 4 mg/kg, iv administered as single dose 30 mins infusion; assay type: ADME, organism-based; parameters: dose 4 mg/kg, route intravenous, time infinity; conditions: plasma
[21] = Half life in healthy human at 6 mg/kg, iv administered as 30 mins infusion every 24 hrs measured on day 7; assay type: ADME, organism-based; parameters: dose 6 mg/kg, route intravenous; conditions: in vivo
[22] = Plasma concentration in nonobese adult human at 4 mg/kg, iv administered as single dose 30 mins infusion measured after 24 hrs; assay type: ADME, organism-based; parameters: dose 4 mg/kg, route intravenous

## CCCCCCCCCC(=O)N[C@@H](Cc1c[nH]c2ccccc12)C(=O)N[C@H](CC(N)=O)C(=O)N[C@@H](CC(=O)O)C(=O)N[C@@H]1C(=O)NCC(=O)N[C@@H](CCCN)C(=O)N[C@@H](CC(=O)O)C(=O)N[C@H](C)C(=O)N[C@@H](CC(=O)O)C(=O)NCC(=O)N[C@H](CO)C(=O)N[C@@H]([C@H](C)CC(=O)O)C(=O)N[C@@H](CC(=O)c2ccccc2N)C(=O)O[C@@H]1C
[1]
  clearance: 0.143 mL/min/kg
[2]
  CL renal at 0.5 h: 0.0453 mL/min/kg
[3]
  clearance: 0.259 mL/min/kg
[4]
  Cmax: 139 µg/mL
[5]
  Tmax: 0.6 h
[6]
  clearance: 0.118 mL/min/kg
[7]
  fraction unbound at 7 day: 0.08
[8]
  clearance: 0.118 mL/min/kg
[9]
  AUC(0-inf): 425 µg·h/mL
[10]
  dose excreted at 0.5 h: 49.3%
[11]
  Vd: 0.18 L/kg
[12]
  Cmax: 114 µg/mL
[13]
  AUC(0-inf): 928 µg·h/mL
[14]
  CL: 9.84 mL/min
[15]
  fraction unbound at 8 h: 0.068
[16]
  half-life: 7.9 h
[17]
  MRT: 12 h
[18]
  AUC(0-inf): 867 µg·h/mL
[19]
  MRT: 9.05 h
[20]
  AUC(0-inf): 474 µg·h/mL
[21]
  half-life: 8.9 h
[22]
  concentration at 24 h: < 3.3 µg/mL
